These results are taken from ChEMBL document CHEMBL2390829, “N-alkylated 2,3,3-trimethylindolenines and 2-methylbenzothiazoles. Potential lead compounds in the fight against Saccharomyces cerevisiae infections” (Eur J Med Chem, 2013).

Converted amounts (≈) assume the structure as drawn.

The test system of one series is Candida albicans. Put plainly: Antifungal activity against Candida albicans SC5314 after 24 hrs. The class given is functional. The note with it: SC5314, 24 h. The gist of the method:
(§1)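 C. albicans SC5314 or S. cerevisiae BY4741a (S288C derivative) grown 12 h at 30 °C, 200 rpm in YPD. 3×10^4 cells seeded per well of a 96-well plate with 1:2 serial dilutions of compound (stocks in 20% v/v DMSO and medium). DMSO and medium served as controls. Growth was scored visually after 24 h at 30 °C. MIC was taken as the well before first growth. Run twice.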

Series [1] deals with Schizosaccharomyces pombe. The series is described as follows: Antifungal activity against Schizosaccharomyces pombe after 24 hrs. The class given is functional. The gist of the method:
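S. pombe NJ2 h⁻ (ura4-D18 leu1-32 ade6-M210 his7-366) precultured 12 h at 30 °C, 200 rpm in yeast extract broth (YE). 3×10^4 cells were exposed in 96-well plates to 1:2 serial dilutions of compound (stocks in 20% v/v DMSO and medium), with DMSO and medium controls. Growth was read visually at 24 h, 30 °C. MIC was the well preceding first visible growth. Duplicate experiments.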

The next series has as its system Saccharomyces cerevisiae. Put plainly: Antifungal activity against Saccharomyces cerevisiae BY4741a after 24 hrs. Format: functional. The gist of the method: as §1
A short description of series [2]: Lipophilicity, log P of the compound. The note with it: octanol/water. The class given is physicochemical.

On to `CC1=[N+](CCCS(=O)(=O)[O-])c2ccccc2C1(C)C`, for which the MIC (in the series with Candida albicans; in series [1]; in the series on Saccharomyces cerevisiae) was 1000 µg/mL (≈ 3.55 mM) in each case. Moreover, the logP (in general, the decadic logarithm of the partition coefficient of the neutral form, usually between octanol and water) in series [2] is -4.33.
With `CC1=[N+](C)c2ccccc2C1(C)C.[I-]`, the MIC (in general, the lowest concentration found to suppress growth) in the series with Candida albicans came out at 1000 µg/mL; in series [1], 500 µg/mL; in the series with Saccharomyces cerevisiae, 500 µg/mL. The logP in series [2] (read-out: logP) is -0.691.
Regarding `CC[N+]1=C(C)C(C)(C)c2ccccc21.[I-]`, the results for the MIC (with Candida albicans; in series [1]; against Saccharomyces cerevisiae) were 1000 µg/mL, 500 µg/mL and 500 µg/mL, respectively. Moreover, the lipophilicity (logP) in series [2] (read-out: logP) was -0.315.
Take `CCC[N+]1=C(C)C(C)(C)c2ccccc21.[I-]`: the MIC in the series on Candida albicans came to 1000 µg/mL; in series [1], 250 µg/mL; in the series on Saccharomyces cerevisiae it was 250 µg/mL. Further, the logP in series [2] (read-out: logP) turned out to be 0.188.
For `CCCC[N+]1=C(C)C(C)(C)c2ccccc21.[I-]`, the figures for the MIC (against Candida albicans; in series [1]; against Saccharomyces cerevisiae) were 1000 µg/mL, 250 µg/mL and 250 µg/mL, respectively. The log partition coefficient (logP) in series [2] (read-out: logP) was 0.747.
`CCCCC[N+]1=C(C)C(C)(C)c2ccccc21.[I-]`: the figures for the MIC (against Candida albicans; in series [1]; in the series with Saccharomyces cerevisiae) were 1000 µg/mL, 125 µg/mL and 250 µg/mL, respectively. The logP in series [2] (read-out: logP) was found to be 1.25.
The corresponding values for `CCCCCC[N+]1=C(C)C(C)(C)c2ccccc21.[I-]` are 1000 µg/mL, 125 µg/mL, 125 µg/mL and 1.76.
For `CCCCCCC[N+]1=C(C)C(C)(C)c2ccccc21.[I-]`, in that order: 1000 µg/mL, 62.5 µg/mL, 125 µg/mL and 2.26.
For `CCCCCCCC[N+]1=C(C)C(C)(C)c2ccccc21.[I-]`, in that order: 1000 µg/mL, 62.5 µg/mL, 62.5 µg/mL and 2.77.
As to `CCCCCCCCC[N+]1=C(C)C(C)(C)c2ccccc21.[I-]`, the MIC in the series with Candida albicans amounted to 1000 µg/mL; in series [1], 31.3 µg/mL; in the series with Saccharomyces cerevisiae, 31.3 µg/mL. Further, the logP in series [2] (read-out: logP) came to 3.27.
As to `CCCCCCCCCC[N+]1=C(C)C(C)(C)c2ccccc21.[I-]`, the MIC against Candida albicans was 500 µg/mL; in series [1], 15.6 µg/mL; in the series with Saccharomyces cerevisiae, 15.6 µg/mL. Besides, the logP in series [2] (read-out: logP) turned out to be 3.78.
On to `CC1=[N+](Cc2ccccc2)c2ccccc2C1(C)C.[Br-]`, for which the MIC (against Candida albicans; in series [1]; with Saccharomyces cerevisiae) was 1000 µg/mL each time. Also, the logP in series [2] (read-out: logP) is 0.904.
Take `CC1=[N+](CCCCS(=O)(=O)[O-])c2ccccc2C1(C)C`: the minimum inhibitory concentration (MIC) (in the series with Candida albicans; in series [1]; in the series on Saccharomyces cerevisiae) was 1000 µg/mL (≈ 3.39 mM) in each case. Moreover, the logP in series [2] is -4.114.
For `CC1=Nc2ccccc2C1(C)C`, the MIC came out at 500 µg/mL (≈ 3.14 mM) with Candida albicans, 250 µg/mL (≈ 1.57 mM) in series [1] and 1000 µg/mL (≈ 6.28 mM) in the series with Saccharomyces cerevisiae. For the same compound, in series [2] (read-out: logP), the logP came to 3.29.
The corresponding values for `Cc1sc2ccccc2[n+]1C.[I-]` are 1000 µg/mL, 500 µg/mL, 500 µg/mL and -1.08.
The corresponding values for `CC[n+]1c(C)sc2ccccc21.[I-]` are 1000 µg/mL, 250 µg/mL, 500 µg/mL and -0.701.
As to `CCC[n+]1c(C)sc2ccccc21.[I-]`, the MIC came out at 1000 µg/mL in the series with Candida albicans, 250 µg/mL in series [1] and 250 µg/mL in the series with Saccharomyces cerevisiae. Also, the logP in series [2] (read-out: logP) was -0.199.
`CCCC[n+]1c(C)sc2ccccc21.[Br-]`: the MIC against Candida albicans came out at 1000 µg/mL; in series [1] it was 250 µg/mL; against Saccharomyces cerevisiae it was 250 µg/mL. Also, in series [2] (read-out: logP), the logP is 0.36.
For the compound `CCCCC[n+]1c(C)sc2ccccc21.[Br-]`, the MIC was 1000 µg/mL in the series with Candida albicans, 250 µg/mL in series [1] and 62.5 µg/mL in the series on Saccharomyces cerevisiae. Also, the logP in series [2] (read-out: logP) turned out to be 1.25.
In the case of `CCCCCC[n+]1c(C)sc2ccccc21.[Br-]`, the MIC in the series with Candida albicans stood at 1000 µg/mL; in series [1], 250 µg/mL; in the series on Saccharomyces cerevisiae it was 62.5 µg/mL. Also, the logP in series [2] (read-out: logP) was found to be 1.37.
For `CCCCCCC[n+]1c(C)sc2ccccc21.[Br-]`, in that order: 1000 µg/mL, 125 µg/mL, 31.3 µg/mL and 1.88.
The corresponding values for `CCCCCCCC[n+]1c(C)sc2ccccc21.[Br-]` are 1000 µg/mL, 62.5 µg/mL, 15.6 µg/mL and 2.38.
For `CCCCCCCCC[n+]1c(C)sc2ccccc21.[Br-]`, in that order: 500 µg/mL, 31.3 µg/mL, 7.8 µg/mL and 2.89.
Take `CCCCCCCCCC[n+]1c(C)sc2ccccc21.[Br-]`: the results for the MIC (in the series with Candida albicans; in series [1]; in the series with Saccharomyces cerevisiae) were 250 µg/mL, 7.8 µg/mL and 3.9 µg/mL, respectively. Besides, the logP in series [2] (read-out: logP) was found to be 3.39.
For `Cc1sc2ccccc2[n+]1Cc1ccccc1.[Br-]`, in that order: 1000 µg/mL, 1000 µg/mL, 1000 µg/mL and 0.517.
On to `Cc1sc2ccccc2[n+]1CCCS(=O)(=O)[O-]`, for which the MIC (in the series on Candida albicans; in series [1]; against Saccharomyces cerevisiae) was 1000 µg/mL (≈ 3.69 mM) each time. Besides, the logP in series [2] was -4.576.
Take `Cc1sc2ccccc2[n+]1CCCCS(=O)(=O)[O-]`: the MIC (with Candida albicans; in series [1]; against Saccharomyces cerevisiae) was 1000 µg/mL (≈ 3.5 mM) in each case. For the same compound, in series [2], the logP is -4.411.
As for `Cc1nc2ccccc2s1`, the MIC with Candida albicans was 1000 µg/mL (≈ 6.7 mM); in series [1], 250 µg/mL (≈ 1.68 mM); in the series with Saccharomyces cerevisiae it was 1000 µg/mL (≈ 6.7 mM). The logP in series [2] (read-out: logP) is 2.08.
Turning to `C[C@@H]1[C@H](O)[C@@H](C)/C=C/C=C/C=C/C=C/C=C/C=C/C=C/[C@H](O[C@@H]2O[C@H](C)[C@@H](O)[C@H](N)[C@@H]2O)C[C@@H]2O[C@](O)(C[C@@H](O)C[C@@H](O)[C@H](O)CC[C@@H](O)C[C@@H](O)CC(=O)O[C@H]1C)C[C@H](O)[C@H]2C(=O)O` [AMPHOTERICIN B], the MIC (against Candida albicans; in series [1]; with Saccharomyces cerevisiae) was 0.49 µg/mL (≈ 0.00053 mM) throughout.
`c1ccc2[nH]c(-c3cscn3)nc2c1` [THIABENDAZOLE]: the figures for the MIC (in the series on Candida albicans; in series [1]; against Saccharomyces cerevisiae) were 1000 µg/mL (≈ 4.97 mM), 31.2 µg/mL (≈ 0.155 mM) and 1000 µg/mL (≈ 4.97 mM), respectively.
